From ChEMBL document CHEMBL3045304, “Sesquiterpene lactones with potential use as natural herbicide models. 2. guaianolides” (2000)
Calls of active or inactive are those of the source. The calls are words filed in the database; no cut-off is given here.

Legend:
Allium cepa [1] = assay: Inhibition of germination of Allium cepa cv. Valenciana (onion) at 0.1 mM or 1 mM after 5 days relative to untreated control; type: functional
Triticum aestivum [2] = assay: Inhibition of root length of Triticum aestivum cv. Cortex (wheat) at 0.1 mM or 1 mM after 5 days relative to untreated control; type: functional
Outline: (§1)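 Wheat: 10 seeds per dish on filter paper with 5 mL test solution, 5 days in the dark at 25 °C, 10 replicates per concentration. Stock test solutions were 10^-3 or 10^-4 M in 10 mM MES, with lower levels made by dilution, all at pH 6.0. Parallel controls were run. Output is % difference from control.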

Triticum aestivum [3] = assay: Inhibition of hypocotyl length of Triticum aestivum cv. Cortex (wheat) at 0.1 mM or 1 mM after 5 days relative to untreated control; type: functional; outline: as §1
Triticum aestivum [4] = assay: Inhibition of germination of Triticum aestivum cv. Cortex (wheat) at 0.1 mM or 1 mM after 5 days relative to untreated control; type: functional; outline: as §1
Solanum lycopersicum [5] = assay: Inhibition of hypocotyl length of Solanum lycopersicum cv. Tres Cantos (tomato) at 0.1 mM or 1 mM after 5 days relative to untreated control; type: functional
Outline: (§2)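 Lettuce and tomato seeds, 25 per dish on filter paper, received 5 mL test solution. Incubation was 5 days in the dark at 25 °C, with four replicates per concentration. Solutions were made at 10^-3 or 10^-4 M in 10 mM MES, diluted serially, and adjusted to pH 6.0. Parallel controls were run. Results are % difference from control.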

Solanum lycopersicum [6] = assay: Inhibition of root length of Solanum lycopersicum cv. Tres Cantos (tomato) at 0.1 mM or 1 mM after 5 days relative to untreated control; type: functional; outline: as §2
Allium cepa [7] = assay: Inhibition of root length of Allium cepa cv. Valenciana (onion) at 0.1 mM or 1 mM after 5 days relative to untreated control; type: functional
Allium cepa [8] = assay: Inhibition of hypocotyl length of Allium cepa cv. Valenciana (onion) at 0.1 mM or 1 mM after 5 days relative to untreated control; type: functional
Allium cepa [9] = assay: Stimulation of hypocotyl length of Allium cepa cv. Valenciana (onion) at 0.1 mM or 1 mM after 5 days relative to untreated control; type: functional
Allium cepa [10] = assay: Stimulation of root length of Allium cepa cv. Valenciana (onion) at 0.1 mM or 1 mM after 5 days relative to untreated control; type: functional
Triticum aestivum [11] = assay: Stimulation of hypocotyl length of Triticum aestivum cv. Cortex (wheat) at 0.1 mM or 1 mM after 5 days relative to untreated control; type: functional; outline: as §1
Allium cepa [12] = assay: Stimulation of germination of Allium cepa cv. Valenciana (onion) at 0.1 mM or 1 mM after 5 days relative to untreated control; type: functional
Triticum aestivum [13] = assay: Stimulation of root length of Triticum aestivum cv. Cortex (wheat) at 0.1 mM or 1 mM after 5 days relative to untreated control; type: functional; outline: as §1
Solanum lycopersicum [14] = assay: Inhibition of germination of Solanum lycopersicum cv. Tres Cantos (tomato) at 0.1 mM or 1 mM after 5 days relative to untreated control; type: functional; outline: as §2
Lepidium sativum [15] = assay: Inhibition of germination of Lepidium sativum at 0.1 mM or 1 mM after 5 days relative to untreated control; type: functional
Lactuca sativa [16] = assay: Inhibition of hypocotyl length of Lactuca sativa cv. Roman (lettuce) at 0.1 mM or 1 mM after 5 days relative to untreated control; type: functional; outline: as §2
Lactuca sativa [17] = assay: Inhibition of root length of Lactuca sativa cv. Roman (lettuce) at 0.1 mM or 1 mM after 5 days relative to untreated control; type: functional; outline: as §2
Lactuca sativa [18] = assay: Inhibition of germination of Lactuca sativa cv. Roman (lettuce) at 0.1 mM or 1 mM after 5 days relative to untreated control; type: functional; outline: as §2
Triticum aestivum [19] = assay: Stimulation of germination of Triticum aestivum cv. Cortex (wheat) at 0.1 mM or 1 mM after 5 days relative to untreated control; type: functional; outline: as §1
Solanum lycopersicum [20] = assay: Stimulation of hypocotyl length of Solanum lycopersicum cv. Tres Cantos (tomato) at 0.1 mM or 1 mM after 5 days relative to untreated control; type: functional; outline: as §2
Solanum lycopersicum [21] = assay: Stimulation of root length of Solanum lycopersicum cv. Tres Cantos (tomato) at 0.1 mM or 1 mM after 5 days relative to untreated control; type: functional; outline: as §2
Solanum lycopersicum [22] = assay: Stimulation of germination of Solanum lycopersicum cv. Tres Cantos (tomato) at 0.1 mM or 1 mM after 5 days relative to untreated control; type: functional; outline: as §2
Lepidium sativum [23] = assay: Stimulation of hypocotyl length of Lepidium sativum at 0.1 mM or 1 mM after 5 days relative to untreated control; type: functional
Lepidium sativum [24] = assay: Stimulation of root length of Lepidium sativum at 0.1 mM or 1 mM after 5 days relative to untreated control; type: functional
Lactuca sativa [25] = assay: Stimulation of root length of Lactuca sativa cv. Roman (lettuce) at 0.1 mM or 1 mM after 5 days relative to untreated control; type: functional; outline: as §2
Lactuca sativa [26] = assay: Stimulation of hypocotyl length of Lactuca sativa cv. Roman (lettuce) at 0.1 mM or 1 mM after 5 days relative to untreated control; type: functional; outline: as §2
Lactuca sativa [27] = assay: Stimulation of germination of Lactuca sativa cv. Roman (lettuce) at 0.1 mM or 1 mM after 5 days relative to untreated control; type: functional; outline: as §2
Lepidium sativum [28] = assay: Inhibition of root length of Lepidium sativum at 0.1 mM or 1 mM after 4 days relative to untreated control
Lepidium sativum [29] = assay: Inhibition of germination of Lepidium sativum at 0.1 mM or 1 mM after 4 days relative to untreated control; design: scale not given: the % may be the effect or the level left
Lepidium sativum [30] = assay: Inhibition of hypocotyl length of Lepidium sativum at 0.1 mM or 1 mM after 4 days relative to untreated control
Allium cepa [31] = assay: Stimulation of root length of Allium cepa cv. Valenciana (onion) at 0.1 mM or 1 mM after 7 days relative to untreated control
Allium cepa [32] = assay: Stimulation of germination of Allium cepa cv. Valenciana (onion) at 0.1 mM or 1 mM after 7 days relative to untreated control
Allium cepa [33] = assay: Inhibition of hypocotyl length of Allium cepa cv. Valenciana (onion) at 0.1 mM or 1 mM after 7 days relative to untreated control
Allium cepa [34] = assay: Stimulation of hypocotyl length of Allium cepa cv. Valenciana (onion) at 0.1 mM or 1 mM after 7 days relative to untreated control
Lepidium sativum [35] = assay: Inhibition of germination of Lepidium sativum at 0.1 mM or 1 mM after 4 days relative to untreated control

Row | SMILES | inhibition (Allium cepa [1]) | inhibition (INH) (Triticum aestivum [3]) [%] | inhibition (Triticum aestivum [4]) | inhibition (INH) (Solanum lycopersicum [6]) [%] | Activity (Triticum aestivum [11]) | Activity (Triticum aestivum [13]) | inhibition (INH) (Lepidium sativum [15]) [%] | inhibition (INH) (Lactuca sativa [17]) [%] | inhibition (Lactuca sativa [18]) | Activity (Triticum aestivum [19]) | Activity (Solanum lycopersicum [20]) | Activity (Solanum lycopersicum [21]) | Activity (Solanum lycopersicum [22]) | Activity (Lepidium sativum [23]) | Activity (Lepidium sativum [24]) | Activity (Lactuca sativa [25]) | Activity (Lactuca sativa [26]) | Activity (Lactuca sativa [27]) | inhibition (INH) (Lepidium sativum [28]) | Activity (Lepidium sativum [29]) [%] | further results
1 | C=C1C(=O)O[C@H]2[C@H]1CCC(=C)[C@@H]1CCC(=C)[C@@]12O | inactive | <20 | inactive | <20 | <20% | inactive | <20 | 20 | inactive | inactive | inactive | <20% | inactive | >=20% | >=20% | 20% | inactive | inactive | >=20% | <20 | inhibition (Triticum aestivum [2]): inactive; inhibition (Solanum lycopersicum [5]): inactive; inhibition (INH) (Allium cepa [7]): 20%; inhibition (INH) (Allium cepa [8]): <20%; Activity (Allium cepa [9]): <20%; Activity (Allium cepa [10]): 20%; Activity (Allium cepa [12]): inactive; inhibition (Solanum lycopersicum [14]): inactive; inhibition (Lactuca sativa [16]): inactive; inhibition (INH) (Lepidium sativum [30]): >=20%
2 | C=C1[C@@H]2[C@H]3OC(=O)C(=C)[C@@H]3CCC(=C)[C@@H]2C[C@@H]1O [ZALUZANIN C] | inactive | 20 | – | <20 | 20% | 20% | <20 | 20 | inactive | <20% | inactive | <20% | inactive | inactive | <20% | 20% | 20% | inactive | <20% | <20 | inhibition (INH) (Triticum aestivum [2]): 20%; inhibition (INH) (Triticum aestivum [4]): <20%; inhibition (Solanum lycopersicum [5]): inactive; inhibition (Allium cepa [7]): inactive; inhibition (Solanum lycopersicum [14]): inactive; inhibition (INH) (Lactuca sativa [16]): 20%; inhibition (Lepidium sativum [30]): inactive; Activity (Allium cepa [31]): inactive; Activity (Allium cepa [32]): inactive; inhibition (Allium cepa [33]): inactive; Activity (Allium cepa [34]): inactive
3 | C=C1C(=O)O[C@H]2[C@H]1CCC(=C)[C@]1(O)C[C@@H](O)C(=C)[C@]21O | inactive | <20 | inactive | – | <20% | <20% | – | <20 | inactive | inactive | inactive | inactive | <20% | inactive | <20% | <20% | 20% | inactive | <20% | – | inhibition (INH) (Triticum aestivum [2]): <20%; inhibition (Solanum lycopersicum [5]): inactive; inhibition (Solanum lycopersicum [6]): inactive; inhibition (Allium cepa [7]): inactive; inhibition (INH) (Solanum lycopersicum [14]): <20%; inhibition (INH) (Lactuca sativa [16]): 20%; Activity (Lepidium sativum [35]): inactive; inhibition (Lepidium sativum [35]): inactive; inhibition (Lepidium sativum [30]): inactive; Activity (Allium cepa [31]): inactive; Activity (Allium cepa [32]): inactive; inhibition (Allium cepa [33]): inactive; Activity (Allium cepa [34]): inactive
4 | C=C1C(=O)C[C@H]2C(=C)CC[C@H]3C(=C)C(=O)O[C@@H]3[C@@H]12 [DEHYDROZALUZANIN C] | – | >40 | – | >40 | >40% | >40% | >40 | >40 | – | >40% | >40% | >40% | >40% | >40% | >40% | >40% | >40% | >40% | >40% | >40 | inhibition (INH) (Allium cepa [1]): >40%; inhibition (INH) (Triticum aestivum [2]): >40%; inhibition (INH) (Triticum aestivum [4]): >40%; inhibition (INH) (Solanum lycopersicum [5]): >40%; inhibition (INH) (Allium cepa [7]): >40%; inhibition (INH) (Allium cepa [8]): >40%; Activity (Allium cepa [9]): >40%; Activity (Allium cepa [10]): >40%; Activity (Allium cepa [12]): >40%; inhibition (INH) (Solanum lycopersicum [14]): >40%; inhibition (INH) (Lactuca sativa [16]): >40%; inhibition (INH) (Lactuca sativa [18]): >40%; inhibition (INH) (Lepidium sativum [30]): >40%
5 | C=C1C(=O)O[C@H]2[C@H]1CCC(=C)[C@@H]1C[C@@H](O)C(=C)[C@@]12O [5ALPHA-HYDROXYISOZALUZANIN C] | inactive | 20 | inactive | >40 | 20% | >40% | >40 | <20 | – | inactive | >40% | >40% | inactive | >40% | >40% | <20% | 20% | 20% | >40% | >40 | inhibition (INH) (Triticum aestivum [2]): >40%; inhibition (INH) (Solanum lycopersicum [5]): >40%; inhibition (INH) (Allium cepa [7]): >40%; inhibition (INH) (Allium cepa [8]): >40%; Activity (Allium cepa [9]): >40%; Activity (Allium cepa [10]): >40%; Activity (Allium cepa [12]): inactive; inhibition (Solanum lycopersicum [14]): inactive; inhibition (INH) (Lactuca sativa [16]): 20%; inhibition (INH) (Lactuca sativa [18]): 20%; inhibition (INH) (Lepidium sativum [30]): >40%
6 | CC1=CC(=O)C2=C(C)C[C@H](O)[C@H]3[C@H](OC(=O)[C@@H]3C)[C@@H]12 [8ALPHA-HYDROXYACHILLIN] | inactive | – | inactive | – | inactive | inactive | – | – | inactive | inactive | <20% | inactive | <20% | inactive | inactive | inactive | inactive | inactive | – | – | inhibition (Triticum aestivum [2]): inactive; inhibition (Triticum aestivum [3]): inactive; inhibition (INH) (Solanum lycopersicum [5]): <20%; inhibition (Solanum lycopersicum [6]): inactive; inhibition (Allium cepa [7]): inactive; inhibition (INH) (Solanum lycopersicum [14]): <20%; inhibition (Lactuca sativa [16]): inactive; inhibition (Lactuca sativa [17]): inactive; inhibition (Lepidium sativum [28]): inactive; Activity (Lepidium sativum [35]): inactive; inhibition (Lepidium sativum [35]): inactive; inhibition (Lepidium sativum [30]): inactive; Activity (Allium cepa [31]): inactive; Activity (Allium cepa [32]): inactive; inhibition (Allium cepa [33]): inactive; Activity (Allium cepa [34]): inactive
